Data set [1] addresses T1, Oxoeicosanoid receptor 1 (Homo sapiens, UniProt Q8TDS5). Kind of data set: Antagonist activity at OXE receptor (unknown origin) expressed in indo-1 loaded neutrophils assessed as inhibition of 5-oxo-ETE-induced calcium mobilization incubated for 2 mins prior to 5-oxo-ETE induction by spectrofluorometric analysis. Format: functional. Background: Calcium flux is commonly read through the fluorescence of an indicator in the cells.

Data set [2] concerns the target T1, Oxoeicosanoid receptor 1. Kind of data set: Antagonist activity at OXE receptor (unknown origin) expressed in anti-CD49d-labeled neutrophils assessed as inhibition of 5-oxo-ETE-induced F-actin polymerization preincubated for 5 mins followed by 5-oxo-ETE induction measured after 20 secs by flow cytometric analysis. The gist of the method:
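Unfractionated human leukocytes (dextran sedimentation, hypotonic lysis) stained 30 min on ice with APC-anti-CD49d, 5.5×10^6 cells/ml in PBS with Ca++/Mg++. Preincubated 5 min at 37 °C with vehicle or inhibitor, then 5-oxo-ETE (final 10 nM) for 20 s. Fixed in formaldehyde (final 8.5%), permeabilized with lysophosphatidylcholine, NBD-phalloidin (final 0.3 μM) overnight at 4 °C, flow cytometry. Eosinophils gated as high side scatter/high CD49d, neutrophils as high side scatter/low CD49d.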

Data set [3] concerns the target T1, Oxoeicosanoid receptor 1. Put plainly: Potency index, ratio of compound activity to Gue1654 activity for antagonism of OXE receptor (unknown origin) expressed in anti-CD49d-labeled neutrophils assessed as inhibition of 5-oxo-ETE-induced F-actin polymerization.
The test system of data set [4] is Liver. Put plainly: Drug metabolism in Sprague-Dawley rat liver homogenates assessed as metabolite retention time at 20 uM by reversed-phase HPLC analysis. Format: ADME, tissue-based. The note with it: tissue homogenate. The procedure, abridged: (§1)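 Male Sprague-Dawley rat liver homogenized in 0.25 M sucrose and spun at 600 × g for 10 min. Supernatant (0.8 ml) combined with phosphate buffer pH 7.4 (final 50 mM) and NADPH (final 1 mM). Compound (20 μM) incubated 60 min at 37 °C, stopped with ice-cold MeOH. Products analysed by reversed-phase HPLC with UV detection.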

Data set [5] concerns the target T1, Oxoeicosanoid receptor 1. Kind of data set: Potency index, ratio of compound activity to Gue1654 activity for antagonism of OXE receptor (unknown origin) expressed in anti-CD49d-labeled eosinophils assessed as inhibition of 5-oxo-ETE-induced F-actin polymerization.
The species entered for a further data set is Homo sapiens. Kind of data set: Antagonist activity at interleukin-8 receptor (unknown origin) expressed in indo-1 loaded neutrophils assessed as inhibition of IL-8-induced calcium mobilization by spectrofluorometric analysis. The gist of the method:
(§2)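 Human blood neutrophils (dextran sedimentation, Ficoll, hypotonic lysis) loaded with indo-1 AM. Ca++ 1.8 mM and Mg++ 1 mM added to the cuvette. Read at 37 °C with stirring, ex 331/em 410 nm. Vehicle or antagonist (10 μM) added, 5-oxo-ETE (10 nM) 2 min later, second agonist (LTB4, PAF, fMLP or IL-8) after a further 2 min, digitonin (0.1%) 1 min later for maximal fluorescence. Two independent experiments.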

For data set [6], the target named is T2, fMet-Leu-Phe receptor (Homo sapiens) (UniProt P21462).
T2 sequence (whole entry): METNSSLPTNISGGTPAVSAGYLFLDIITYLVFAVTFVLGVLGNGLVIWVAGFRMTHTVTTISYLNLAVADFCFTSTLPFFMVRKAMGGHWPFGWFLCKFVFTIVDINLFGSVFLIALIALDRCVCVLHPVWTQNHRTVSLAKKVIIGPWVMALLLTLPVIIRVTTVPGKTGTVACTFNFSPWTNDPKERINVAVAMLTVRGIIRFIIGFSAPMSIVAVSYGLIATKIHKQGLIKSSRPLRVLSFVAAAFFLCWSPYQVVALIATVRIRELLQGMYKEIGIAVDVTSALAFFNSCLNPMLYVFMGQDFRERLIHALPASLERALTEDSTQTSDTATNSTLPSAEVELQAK
Kind of data set: Antagonist activity at FPR1 receptor (unknown origin) expressed in indo-1 loaded neutrophils assessed as inhibition of fMLP-induced calcium mobilization at 10 uM by spectrofluorometric analysis. Format: functional. The procedure, abridged:
as §2

The nature of data set [7]: Drug metabolism in Sprague-Dawley rat liver homogenates at 20 uM after 60 mins by reversed-phase HPLC analysis in presence of NADPH. The note with it: read-out: Drug metabolism. The format is ADME, tissue-based. The gist of the method: as §1
The test system of data set [8] is Liver. Put plainly: Drug metabolism in Sprague-Dawley rat liver homogenates in presence of ATP, CoA, L-carnitine, NAD+. Particulars: tissue homogenate. The format is ADME, tissue-based.
Data set [9] has as its target Platelet-activating factor receptor (Homo sapiens) (UniProt P25105). Put plainly: Antagonist activity at PAF receptor (unknown origin) expressed in indo-1 loaded neutrophils assessed as inhibition of PAF-induced calcium mobilization at 10 uM by spectrofluorometric analysis. The format is functional. The procedure, abridged: as §2
In data set [10] the target is T1, Oxoeicosanoid receptor 1. Kind of data set: Antagonist activity at OXE receptor (unknown origin) expressed in anti-CD49d-labeled eosinophils assessed as inhibition of 5-oxo-ETE-induced F-actin polymerization preincubated for 5 mins followed by 5-oxo-ETE induction measured after 20 secs by flow cytometric analysis. The gist of the method:
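Unfractionated human leukocytes (dextran sedimentation, hypotonic lysis) stained 30 min on ice with APC-anti-CD49d, 5.5×10^6 cells/ml in PBS with Ca++/Mg++. Preincubated 5 min at 37 °C with vehicle or inhibitor, then 5-oxo-ETE (final 10 nM) for 20 s. Eosinophils gated as high side scatter/high CD49d, neutrophils as high side scatter/low CD49d.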
Background: In flow cytometry, cells or beads pass a laser one at a time.

A further data set has as its system Rattus norvegicus. Put plainly: Drug metabolism in […] in presence of NADPH. The format is ADME.
The target in data set [11] is Leukotriene B4 receptor 1 (Homo sapiens) (UniProt Q15722). Kind of data set: Antagonist activity at LTB4 receptor (unknown origin) expressed in indo-1 loaded neutrophils assessed as inhibition of LTB4-induced calcium mobilization at 10 uM by spectrofluorometric analysis. Format: functional. The gist of the method: as §2
Chain of Leukotriene B4 receptor 1 (Homo sapiens) (Q15722 whole entry): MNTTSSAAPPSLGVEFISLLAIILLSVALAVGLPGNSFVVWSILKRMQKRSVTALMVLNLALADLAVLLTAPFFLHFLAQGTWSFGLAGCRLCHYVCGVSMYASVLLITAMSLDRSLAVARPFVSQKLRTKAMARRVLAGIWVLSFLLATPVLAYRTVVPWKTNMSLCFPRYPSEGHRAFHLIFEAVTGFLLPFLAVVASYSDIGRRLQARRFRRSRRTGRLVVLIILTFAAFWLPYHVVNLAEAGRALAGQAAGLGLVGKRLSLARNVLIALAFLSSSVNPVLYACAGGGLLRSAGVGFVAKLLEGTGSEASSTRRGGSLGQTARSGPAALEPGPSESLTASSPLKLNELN
Data set [12] deals with Liver. Put plainly: Drug metabolism in Sprague-Dawley rat liver homogenates assessed as retention time of unmetabolized compound at 20 uM by reversed-phase HPLC analysis. Particulars: tissue homogenate. The format is ADME, tissue-based. The procedure, abridged:
as §1

Data set [13] has as its target T1, Oxoeicosanoid receptor 1. Kind of data set: Antagonist activity at OXE receptor in human neutrophils assessed as inhibition of 5-oxo-ETE-induced calcium mobilization by spectrofluorometric analysis. The format is functional. The procedure, abridged: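 Indo-1 AM-loaded human neutrophils (dextran, Ficoll, hypotonic lysis) in PBS with Ca++ 1.8 mM and Mg++ 1 mM, stirred at 37 °C, ex 331/em 410 nm. Vehicle (DMSO) or antagonist at varied concentrations, then 5-oxo-ETE (final 10 nM) 2 min later, then digitonin (0.1%) 1 min later for maximal signal. IC50s are means ± SE of per-experiment IC50 values.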

As a reminder, the IC50 is the concentration that inhibits the measured activity by half. One may read the inhibition as the relative decrease from the control value, in per cent.

Molecules are shown by their SMILES. The source made the active and inactive calls. The calls are words filed in the database; no cut-off is given here.

T1 sequence (Q8TDS5 whole entry): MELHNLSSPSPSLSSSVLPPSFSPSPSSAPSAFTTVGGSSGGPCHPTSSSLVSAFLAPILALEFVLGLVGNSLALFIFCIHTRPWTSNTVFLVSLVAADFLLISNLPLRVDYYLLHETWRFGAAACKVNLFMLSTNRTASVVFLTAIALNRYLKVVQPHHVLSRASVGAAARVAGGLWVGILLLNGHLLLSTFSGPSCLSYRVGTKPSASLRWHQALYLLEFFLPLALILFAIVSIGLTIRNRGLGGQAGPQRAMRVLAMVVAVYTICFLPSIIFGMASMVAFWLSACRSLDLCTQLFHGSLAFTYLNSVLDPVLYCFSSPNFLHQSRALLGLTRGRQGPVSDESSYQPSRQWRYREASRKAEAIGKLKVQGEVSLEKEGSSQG
Chain of Platelet-activating factor receptor (Homo sapiens) (P25105 whole entry): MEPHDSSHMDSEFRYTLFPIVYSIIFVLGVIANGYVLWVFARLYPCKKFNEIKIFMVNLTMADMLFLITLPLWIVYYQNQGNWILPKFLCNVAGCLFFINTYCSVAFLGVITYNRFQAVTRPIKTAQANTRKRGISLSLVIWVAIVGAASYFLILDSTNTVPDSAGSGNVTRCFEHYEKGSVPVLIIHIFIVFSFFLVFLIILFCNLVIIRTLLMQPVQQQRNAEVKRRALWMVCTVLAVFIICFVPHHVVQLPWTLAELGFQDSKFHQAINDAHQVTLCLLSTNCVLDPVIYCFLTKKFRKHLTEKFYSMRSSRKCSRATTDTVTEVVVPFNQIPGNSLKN

In the case of `CCCCCCCc1cc2ccccc2n1C(=O)CCCC(=O)O`, the IC50 on Oxoeicosanoid receptor 1 [1] amounted to 750 nM.

On to `CCCCCCCCC/C=C\c1cc2ccccc2n1C(=O)CCCC(=O)O`, for which the IC50 on Oxoeicosanoid receptor 1 [1] was determined as 550 nM.

With `CCCCCCCCc1cc2ccccc2n1C(=O)CCCC(=O)O`, the IC50 at Oxoeicosanoid receptor 1 [1] worked out at 570 nM.

`CCCCCCc1cc2ccccc2n1C(=O)CCCC(=O)O`: the 50% inhibitory concentration (IC50) on Oxoeicosanoid receptor 1 [1] worked out at 1130 nM.

On to `CCCCCCc1c(C(=O)CC(C)CC(=O)O)c2cc(Cl)ccc2n1C` (racemic), for which, on Oxoeicosanoid receptor 1 [2], the inhibition entry is “Active”. In addition, the Ratio at Oxoeicosanoid receptor 1 [3] and on Oxoeicosanoid receptor 1 [5] was 10 throughout. Further, the Retention_time in the data set on Liver [4] is on record as 14.1 min. Further, the inhibition result (in the data set filed under Homo sapiens; in data set [6]; in data set [9]; in [11]) was “inactive” each time. For the same molecule, in [7], the metabolised at 1 h, 20 µM was 2%. Further, the Drug metabolism entry in the data set on Liver [8] is reported as “Not Active”; with Rattus norvegicus, “Active”. On Oxoeicosanoid receptor 1 [10], the IC50 is 33 nM.

`CCCCCCc1cc2cc(Cl)ccc2n1C(=O)CC(C)CC(=O)O` (centres undefined): the IC50 on Oxoeicosanoid receptor 1 [1] is 141 nM.

For the molecule `CCCCc1cc2ccccc2n1C(=O)CCCC(=O)O`, the IC50 at Oxoeicosanoid receptor 1 [1] amounted to 13700 nM.

Turning to `CCCCCCc1cc2ccc(Br)cc2n1C(=O)CC(C)CC(=O)O` (centres undefined), the IC50 on Oxoeicosanoid receptor 1 [1] was 30 nM.

As for `O=C(O)CCCC(=O)n1ccc2ccccc21`, the IC50 on Oxoeicosanoid receptor 1 [1] is above 30000 nM.

`CCCCCCc1cc2ccccc2n1C(=O)CCC(=O)O`: the IC50 on Oxoeicosanoid receptor 1 [1] was above 30000 nM.

For the molecule `CCCCCCc1c(C(=O)CC(C)CC(=O)O)c2ccc(Cl)cc2n1C` (centres undefined), the IC50 at Oxoeicosanoid receptor 1 [1] was found to be 81 nM.

With `CCCCCCCCCCCc1cc2ccccc2n1C(=O)CCCC(=O)O`, the IC50 at Oxoeicosanoid receptor 1 [1] was determined as 700 nM.

For the molecule `CCCCCCc1cc2ccc(Cl)cc2n1C(=O)CC(C)CC(=O)O` (racemic), the inhibition entry on Oxoeicosanoid receptor 1 [2] is “Active”. Also, the results for the Retention_time in the data set on Liver [4] and in the data set on Liver [12] were 18.2 min and 30.2 min, respectively. Moreover, the inhibition result (in the data set filed under Homo sapiens; in [6]; in data set [9]; in data set [11]) was “inactive” in each case. Moreover, in [7], the metabolised at 1 h, 20 µM was determined as 12%. Besides, the figures for the Drug metabolism entry in the data set on Liver [8] and in the data set on Rattus norvegicus were “Not Active” and “Active”, respectively.

`CCCCCCc1cc2cc(Br)ccc2n1C(=O)CC(C)CC(=O)O` (centres undefined): the IC50 on Oxoeicosanoid receptor 1 [1] turned out to be 638 nM.

As to `CCCC/C=C/c1cc2ccccc2n1C(=O)CCCC(=O)O`, the half-maximal inhibitory concentration (IC50) at Oxoeicosanoid receptor 1 [1] stood at 4030 nM.

As for `CCCCCCc1c(C(=O)CCCC(=O)O)c2cc(Cl)ccc2n1C`, the IC50 at Oxoeicosanoid receptor 1 [1] is 566 nM.

Regarding `CCCCCCc1cc2ccccc2n1C(=O)CC(C)(C)CC(=O)O`, the IC50 on Oxoeicosanoid receptor 1 [1] worked out at 11000 nM.

For `CCCCCCn1cc(C(=O)CCCC(=O)O)c2ccccc21`, on Oxoeicosanoid receptor 1 [1], the inhibition entry is “Active”.

On to `CCCCCc1cc2ccccc2n1C(=O)CCCC(=O)O`, for which the IC50 on Oxoeicosanoid receptor 1 [1] was 2150 nM.

Regarding `CCCCC/C=C\C[C@H](O)/C=C/C=C\C=C\C(=O)CCCC(=O)O`, on Oxoeicosanoid receptor 1 [13], the IC50 came out at 500 nM.

For `CCCCCCc1c(C(=O)CC(C)CC(=O)O)c2cc(Br)ccc2n1C` (centres undefined), the IC50 at Oxoeicosanoid receptor 1 [1] turned out to be 26 nM.

Take `CCCCCCc1cc2ccc(OC)cc2n1C(=O)CC(C)CC(=O)O` (centres undefined): the IC50 at Oxoeicosanoid receptor 1 [1] was determined as 323 nM.

As to `CCCCCCc1ccc2c(ccn2C(=O)CCCC(=O)O)c1`, the inhibition result at Oxoeicosanoid receptor 1 [1] is “Active”.

As for `CCCCCCc1nc2ccccc2cc1C(=O)CCCC(=O)O`, the IC50 on Oxoeicosanoid receptor 1 [1] is above 30000 nM.

With `CCCCC/C=C\C[C@H](O)/C=C/C=C/C=C/C(=O)CCCC(=O)O`, the half-inhibitory concentration (IC50) on Oxoeicosanoid receptor 1 [13] was found to be 2500 nM.

As to `CCCCCCc1cc2ccccc2n1C(=O)CC1(CC(=O)O)CC1`, the IC50 at Oxoeicosanoid receptor 1 [1] is 1630 nM.

As to `CCCCCCc1cn(C(=O)CCCC(=O)O)c2ccccc12`, at Oxoeicosanoid receptor 1 [1], the inhibition entry is “Active”.

Turning to `CCCCCCc1cccc2ccn(C(=O)CCCC(=O)O)c12`, the inhibition entry on Oxoeicosanoid receptor 1 [1] is “Active”.

Turning to `CCCCCCc1c(C(=O)CCCC(=O)O)c2ccccc2n1C`, the IC50 on Oxoeicosanoid receptor 1 [1] was found to be 6060 nM.

For `CCCCCCc1c(C)c2ccccc2n1C(=O)CC(C)CC(=O)O` (centres undefined), on Oxoeicosanoid receptor 1 [1], the IC50 came to 136 nM.

Regarding `CCCCCCc1c(C(=O)CC(C)CC(=O)O)c2ccccc2n1C` (centres undefined), the IC50 at Oxoeicosanoid receptor 1 [1] is 314 nM.

Take `CCCCCCc1[nH]c2ccccc2c1C(=O)CCCC(=O)O`: at Oxoeicosanoid receptor 1 [1], the IC50 turned out to be 9750 nM and the inhibition amounted to 50%.

For `CCCCCCc1ccc2ccn(C(=O)CCCC(=O)O)c2c1`, the inhibition entry at Oxoeicosanoid receptor 1 [1] is “Active”.

Values taken from ChEMBL document CHEMBL3112579, “Inhibition of 5-oxo-6,8,11,14-eicosatetraenoic acid-induced activation of neutrophils and eosinophils by novel indole OXE receptor antagonists” (J Med Chem, 2014).
